Blood glucose, BGL and HAR data for eleven molecules are collected here from ChEMBL document CHEMBL1128586, “Antihyperglycemic N-sulfonyl-1a,2,6,6a-tetrahydro-1H,4H- [1,3]dioxepino[5,6-b]azirines: synthesis, X-ray structure analysis, conformational behavior, quantitative structure-property relationships, and quantitative structure-activity relationships” (J Med Chem, 1995).

Assay type in all cases: functional
The subject of test [1] is Mus musculus. As to the kind of experiment: Effect on blood glucose levels in healthy mice at subcutaneous dose of 20 mg/kg at 0 min. A digest of the protocol:
(§1)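 Healthy (nondiabetic) fasted animals: CBA mice (20-25 g) or Fischer rats (160-200 g), fasted 16 h before treatment. Single iv or sc dose given at zero time; drug dissolved in minimal DMSO, diluted with 0.9% saline. Tail-vein blood sampled over time; glucose measured by enzymatic-colorimetric kit, expressed as mmol/L whole blood; group sizes 6-12.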

For test [2], the system named is Mus musculus. As to the kind of experiment: Effect on blood glucose levels in healthy mice at intravenous dose of 5 mg/kg at 0 min. The essentials:
as §1

Test [3] deals with Mus musculus. As to the kind of experiment: Effect on blood glucose levels in healthy mice at intravenous dose of 20 mg/kg at 40 min. The essentials:
as §1

The subject of test [4] is Mus musculus. As to the kind of experiment: Effect on blood glucose levels in healthy mice at subcutaneous dose of 100 mg/kg at 60 min. The essentials:
as §1

Test [5] has as its system Rattus norvegicus. As to the kind of experiment: Effect on blood glucose levels in healthy rat at subcutaneous dose of 20 mg/kg at 0 min. A digest of the protocol: as §1
Test [6] deals with Mus musculus. As to the kind of experiment: Hypoglycemic effect of compound 1 hr after subcutaneous administration of 20 mg/kg dose in alloxanized mice and expressed as percent of initial blood glucose level. A digest of the protocol:
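CBA mice of either sex, 20-25 g, made diabetic by single tail-vein alloxan monohydrate 65 mg/kg and tested 48 h later. Compound given sc at 20 mg/kg, dissolved in minimal DMSO and diluted with 0.9% saline. Tail-vein blood sampled before dosing and at 1 h. Glucose measured by enzymatic-colorimetric kit and expressed as percent of the initial sample.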

Test [7] deals with Mus musculus. As to the kind of experiment: Hypoglycemic effect of compound 1 hr after subcutaneous administration of a 20 mg/kg dose in alloxanized mice and expressed as hypoglycemic activity ratio (hAR) taking metformin as standard. The essentials: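 Alloxan-diabetic CBA mice (65 mg/kg iv alloxan, used after 48 h) received 20 mg/kg sc in DMSO/saline. Glucose was measured enzymatically in tail-vein blood and expressed as %BGL at 1 h. HAR = (100 − %BGL of compound)/(100 − %BGL of metformin), with metformin tested at the same dose and route.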

Test [8] deals with Mus musculus. As to the kind of experiment: Effect on blood glucose levels in healthy mice at intravenous dose of 20 mg/kg at 60 min. The essentials:
as §1

The test system of test [9] is Mus musculus. As to the kind of experiment: Effect on blood glucose levels in healthy mice at intravenous dose of 20 mg/kg at 0 min. The essentials:
as §1

The subject of test [10] is Mus musculus. As to the kind of experiment: Effect on blood glucose levels in healthy mice at subcutaneous dose of 20 mg/kg at 120 min. A digest of the protocol:
as §1

In test [11] the test system is Mus musculus. As to the kind of experiment: Effect on blood glucose levels in healthy mice at intravenous dose of 5 mg/kg at 60 min. A digest of the protocol: as §1
Test [12] has as its system Mus musculus. As to the kind of experiment: Effect on blood glucose levels in healthy mice at intravenous dose of 5 mg/kg at 40 min. The essentials:
as §1

For test [13], the system named is Rattus norvegicus. As to the kind of experiment: Effect on blood glucose levels in healthy rat at subcutaneous dose of 20 mg/kg at 60 min. A digest of the protocol:
as §1

For test [14], the system named is Mus musculus. As to the kind of experiment: Effect on blood glucose levels in healthy mice at subcutaneous dose of 100 mg/kg at 120 min. The essentials: as §1
Test [15] deals with Mus musculus. As to the kind of experiment: Effect on blood glucose levels in healthy mice at subcutaneous dose of 20 mg/kg at 60 min. A digest of the protocol:
as §1

The test system of test [16] is Mus musculus. As to the kind of experiment: Effect on blood glucose levels in healthy mice at subcutaneous dose of 100 mg/kg at 0 min. A digest of the protocol: as §1

The structures appear in SMILES notation.

For the molecule `CC(=O)Nc1ccc(S(=O)(=O)N2[C@@H]3COCOC[C@@H]32)cc1` (stereo partly specified), the Blood glucose with Mus musculus [1] is 12.43 mM (l of whole blood)-1; with Mus musculus [2] it was 8.35 mM (l of whole blood)-1; in the test on Mus musculus [3], 9.3 mM (l of whole blood)-1; in the test with Mus musculus [4] it was 12.09 mM (l of whole blood)-1; in the test with Rattus norvegicus [5] it was 5.52 mM (l of whole blood)-1; in the test with Mus musculus [8] it was 8.82 mM (l of whole blood)-1. In addition, the Blood glucose is on record as 8.83 mM (l of whole blood)-1 with Mus musculus [9]; 13.15 mM (l of whole blood)-1 with Mus musculus [10]; 8.72 mM (l of whole blood)-1 with Mus musculus [11]; 8.61 mM (l of whole blood)-1 in the test with Mus musculus [12]; 5.44 mM (l of whole blood)-1 with Rattus norvegicus [13]; 13.17 mM (l of whole blood)-1 with Mus musculus [14]. Further, the Blood glucose was 14.41 mM (l of whole blood)-1 in the test with Mus musculus [15] and 11.72 mM (l of whole blood)-1 in the test with Mus musculus [16]. In the test with Mus musculus [6], the BGL is 37%. Besides, the HAR in the test with Mus musculus [7] is reported as 4.5.

In the test with Mus musculus [6], `Cc1ccc(S(=O)(=O)N2[C@@H]3COCOC[C@@H]32)cc1` (stereo partly specified) returned a BGL of 94%. Also, the HAR in the test with Mus musculus [7] is on record as 0.42.

Molecule `O=S(=O)(c1ccc(Br)cc1)N1[C@@H]2COCOC[C@@H]21` (stereo partly specified) displayed a BGL with Mus musculus [6] of 107%. The HAR in the test on Mus musculus [7] is on record as -0.5.

`O=S(=O)(c1ccccc1)N1[C@@H]2COCOC[C@@H]21` (stereo partly specified) showed a BGL in the test with Mus musculus [6] of 53%. Besides, the HAR in the test with Mus musculus [7] is on record as 3.36.

`CC(=O)Nc1ccc(S(=O)(=O)N2[C@@H]3CO[C@H](C(C)C)OC[C@@H]32)cc1` (stereo partly specified) registered a BGL with Mus musculus [6] of 84.8%. Further, the HAR in the test on Mus musculus [7] is 1.08.

For `CC(=O)Nc1ccc(S(=O)(=O)N2[C@@H]3CO[C@@H](C(C)C)OC[C@@H]32)cc1` (stereo partly specified), in the test with Mus musculus [6], the BGL is 85%. Further, the HAR with Mus musculus [7] turned out to be 1.07.

Consider `CC(C)[C@@H]1OC[C@@H]2[C@H](CO1)N2S(=O)(=O)c1ccc([N+](=O)[O-])cc1` (stereo partly specified), for which the BGL with Mus musculus [6] was determined as 78%. Also, the HAR in the test on Mus musculus [7] was found to be 1.57.

For `O=S(=O)(c1ccc(F)cc1)N1[C@@H]2COCOC[C@@H]21` (stereo partly specified), in the test with Mus musculus [6], the BGL turned out to be 76%. Also, the HAR with Mus musculus [7] amounted to 1.71.

Regarding `COc1ccc(S(=O)(=O)N2[C@@H]3COCOC[C@@H]32)cc1` (stereo partly specified), the BGL with Mus musculus [6] is 78%. Besides, the HAR in the test with Mus musculus [7] is listed as 1.57.

As to `O=S(=O)(c1ccc(Cl)cc1)N1[C@@H]2COCOC[C@@H]21` (stereo partly specified), the BGL in the test with Mus musculus [6] is on record as 77%. Besides, in the test with Mus musculus [7], the HAR is 1.64.

Molecule `CN(C)C(=N)NC(=N)N` [METFORMIN] returned a BGL in the test on Mus musculus [6] of 86%. Further, the HAR in the test with Mus musculus [7] is 1.
